ChEMBL document CHEMBL5724801, “EUbOPEN Chemogenomics Library - Multiplex” (2024)
Several values for one entry are separate records, joined by “and”; a condition that tells them apart may be missing. Identical values can stand only once.

Test system: HEK-293T
Assay: Multiplex assay against HEK293T
Format: toxicity, cell-based
Details: human
Procedure, shortened: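 With compound added, live cells were imaged on a CQ1 microscope at 37°C and 5% CO2; staining with Hoechst33342, BioTracker Green Microtubule Cytoskeleton Dye, MitoTracker Red and Annexin V Alexa Fluor 680 had been done at seeding. The CellPathfinder machine-learning gating scheme split cells into Hoechst high-intensity objects or normal cells, normal cells into healthy, pyknosed or fragmented nuclei, and pyknosed cells into mitotic or apoptotic. The tubulin, mitochondrial-mass and membrane-permeability phenotypes are per cents of healthy-nucleus cells.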

[1] = 12 h, 1 µM, compound concentration 1 uM
[2] = 12 h, 10 µM, compound concentration 10 uM
[3] = 24 h, 1 µM, compound concentration 1 uM
[4] = 24 h, 10 µM, compound concentration 10 uM
[5] = 48 h, 1 µM, compound concentration 1 uM
[6] = 48 h, 10 µM, compound concentration 10 uM

O=C1CSC(=O)N1C(CCc1ccncc1)COc1ccc(-c2cccc([N+](=O)[O-])c2)cc1 (stereo not drawn)
Population Apoptotic (%) [1]: 18.32% and 7.02% | Population Fragmented Nuclei (%) [1]: 3.08% and 7.35% | Population Hoechst High Intensity Objects (%) [1]: 0.76% and 0% | Population Membrane Permeable-Phenotype (%) [1]: 2.48% and 0% | Population Mitochondria Different-Phenotype (%) [1]: 25.62% and 16.67% | Population Mitotic Cells (%) [1]: 81.68% and 92.98% | Population Normal (%) [1]: 99.24% and 100% | Population Pyknosed Nuclei (%) [1]: 50.38% and 83.82% | Total Cell Count [1]: 262 and 136 | Population Apoptotic (%) [2]: 45.8% and 41.28% | Population Fragmented Nuclei (%) [2]: 3.51% and 3.1% | Population Healthy Nuclei (%) [2]: 19.88% and 12.4% | Population Hoechst High Intensity Objects (%) [2]: 0.58% and 0% | Population Membrane Permeable-Phenotype (%) [2]: 0% | Population Mitochondria Different-Phenotype (%) [2]: 32.35% and 18.75% | Population Mitotic Cells (%) [2]: 54.2% and 58.72% | Population Normal (%) [2]: 99.42% and 100% | Population Pyknosed Nuclei (%) [2]: 76.61% and 84.5% | Population Tubulin-Different-Phenotype (%) [2]: 70.59% and 62.5% | Total Cell Count [2]: 172 and 129 | Population Apoptotic (%) [3]: 27.34% and 23.23% | Population Fragmented Nuclei (%) [3]: 4.44% and 4.69% | Population Hoechst High Intensity Objects (%) [3]: 0.52% and 0% | Population Membrane Permeable-Phenotype (%) [3]: 0.42% and 0% | Population Mitochondria Different-Phenotype (%) [3]: 35.71% and 17.39% | Population Mitotic Cells (%) [3]: 72.66% and 76.77% | Population Normal (%) [3]: 99.48% and 100% | Population Pyknosed Nuclei (%) [3]: 33.42% and 77.34% | Population Apoptotic (%) [4]: 78.62% and 78.15% | Population Fragmented Nuclei (%) [4]: 2.66% and 5.11% | Population Healthy Nuclei (%) [4]: 20.21% and 8.03% | Population Hoechst High Intensity Objects (%) [4]: 1.05% and 0.72% | Population Membrane Permeable-Phenotype (%) [4]: 0% | Population Mitochondria Different-Phenotype (%) [4]: 81.58% and 63.64% | Population Mitotic Cells (%) [4]: 21.38% and 21.85% | Population Normal (%) [4]: 98.95% and 99.28% | Population Pyknosed Nuclei (%) [4]: 77.13% and 86.86% | Population Tubulin-Different-Phenotype (%) [4]: 100% and 45.45% | Total Cell Count [4]: 190 and 138 | Population Apoptotic (%) [5]: 14.91% and 17.91% | Population Fragmented Nuclei (%) [5]: 2.27% and 5.07% | Population Healthy Nuclei (%) [5]: 82.51% and 46.38% | Population Hoechst High Intensity Objects (%) [5]: 0% | Population Membrane Permeable-Phenotype (%) [5]: 2.59% and 1.56% | Population Mitochondria Different-Phenotype (%) [5]: 37.38% and 28.12% | Population Mitotic Cells (%) [5]: 85.09% and 82.09% | Population Normal (%) [5]: 100% | Population Apoptotic (%) [6]: 71.68% and 69.07% | Population Fragmented Nuclei (%) [6]: 2.88% and 7.56% | Population Hoechst High Intensity Objects (%) [6]: 1.89% and 0% | Population Membrane Permeable-Phenotype (%) [6]: 3.37% and 0% | Population Mitochondria Different-Phenotype (%) [6]: 95.51% and 84.62% | Population Mitotic Cells (%) [6]: 28.32% and 30.93% | Population Normal (%) [6]: 98.11% and 100% | Population Pyknosed Nuclei (%) [6]: 54.33% and 81.51% | Population Tubulin-Different-Phenotype (%) [6]: 84.27% and 69.23% | Total Cell Count [6]: 212 and 119

N#Cc1ccnc(Nc2cc(C3CCN(C4COC4)CC3)cc(N3CCC(F)(F)C3)n2)c1
Population Apoptotic (%) [1]: 18.37% and 8.2% | Population Fragmented Nuclei (%) [1]: 1.49% and 2.08% | Population Healthy Nuclei (%) [1]: 25.74% and 13.19% | Population Hoechst High Intensity Objects (%) [1]: 0.98% and 0% | Population Membrane Permeable-Phenotype (%) [1]: 0% | Population Mitotic Cells (%) [1]: 81.63% and 91.8% | Population Normal (%) [1]: 99.02% and 100% | Population Pyknosed Nuclei (%) [1]: 72.77% and 84.72% | Population Tubulin-Different-Phenotype (%) [1]: 32.69% and 42.11% | Total Cell Count [1]: 204 and 144 | Population Apoptotic (%) [2]: 23.38% and 27.5% | Population Fragmented Nuclei (%) [2]: 5.2% and 14.04% | Population Healthy Nuclei (%) [2]: 20.07% and 15.79% | Population Hoechst High Intensity Objects (%) [2]: 0.37% and 0.87% | Population Mitotic Cells (%) [2]: 76.62% and 72.5% | Population Normal (%) [2]: 99.63% and 99.13% | Population Pyknosed Nuclei (%) [2]: 74.72% and 70.18% | Total Cell Count [2]: 270 and 230 | Population Apoptotic (%) [3]: 44.81% and 25.93% | Population Fragmented Nuclei (%) [3]: 1.81% and 1.57% | Population Hoechst High Intensity Objects (%) [3]: 0.72% and 0.78% | Population Membrane Permeable-Phenotype (%) [3]: 2.56% and 0% | Population Mitochondria Different-Phenotype (%) [3]: 41.88% and 35.29% | Population Mitotic Cells (%) [3]: 55.19% and 74.07% | Population Normal (%) [3]: 99.28% and 99.22% | Population Pyknosed Nuclei (%) [3]: 55.8% and 85.04% | Population Tubulin-Different-Phenotype (%) [3]: 49.57% and 23.53% | Total Cell Count [3]: 278 and 128 | Population Apoptotic (%) [4]: 63.77% and 56.46% | Population Fragmented Nuclei (%) [4]: 4.87% and 13.57% | Population Healthy Nuclei (%) [4]: 17.6% and 19.91% | Population Hoechst High Intensity Objects (%) [4]: 0.74% and 0% | Population Membrane Permeable-Phenotype (%) [4]: 0% and 9.09% | Population Mitotic Cells (%) [4]: 36.23% and 43.54% | Population Normal (%) [4]: 99.26% and 100% | Population Pyknosed Nuclei (%) [4]: 77.53% and 66.52% | Total Cell Count [4]: 269 and 221 | Population Fragmented Nuclei (%) [5]: 4.08% and 0.7% | Population Healthy Nuclei (%) [5]: 73.7% and 38.46% | Population Hoechst High Intensity Objects (%) [5]: 0.23% and 0.69% | Population Membrane Permeable-Phenotype (%) [5]: 4.31% and 3.64% | Population Mitochondria Different-Phenotype (%) [5]: 60.62% and 56.36% | Population Mitotic Cells (%) [5]: 69.39% and 90.8% | Population Normal (%) [5]: 99.77% and 99.31% | Population Pyknosed Nuclei (%) [5]: 22.22% and 60.84% | Population Apoptotic (%) [6]: 88.68% and 82.35% | Population Fragmented Nuclei (%) [6]: 5.62% and 11.71% | Population Healthy Nuclei (%) [6]: 14.98% and 13.66% | Population Hoechst High Intensity Objects (%) [6]: 0.37% and 0.49% | Population Membrane Permeable-Phenotype (%) [6]: 5% and 3.57% | Population Mitotic Cells (%) [6]: 11.32% and 17.65% | Population Normal (%) [6]: 99.63% and 99.51% | Population Pyknosed Nuclei (%) [6]: 79.4% and 74.63% | Total Cell Count [6]: 268 and 206

Cc1cc(C)c(NC(=O)C2CC3CCC2C3)c(C)c1 (stereo not drawn)
Population Apoptotic (%) [1]: 10.42% and 11.4% | Population Fragmented Nuclei (%) [1]: 4.2% and 7.23% | Population Healthy Nuclei (%) [1]: 55.46% and 24.1% | Population Hoechst High Intensity Objects (%) [1]: 0.83% and 0% | Population Membrane Permeable-Phenotype (%) [1]: 0.51% and 2.5% | Population Mitochondria Different-Phenotype (%) [1]: 38.89% and 22.5% | Population Mitotic Cells (%) [1]: 89.58% and 88.6% | Population Normal (%) [1]: 99.17% and 100% | Population Pyknosed Nuclei (%) [1]: 40.34% and 68.67% | Total Cell Count [1]: 360 and 166 | Population Apoptotic (%) [2]: 15.2% | Population Fragmented Nuclei (%) [2]: 3.72% and 4.14% | Population Healthy Nuclei (%) [2]: 44.63% and 21.89% | Population Hoechst High Intensity Objects (%) [2]: 0.82% and 0% | Population Membrane Permeable-Phenotype (%) [2]: 0.93% and 2.7% | Population Mitochondria Different-Phenotype (%) [2]: 32.41% and 16.22% | Population Mitotic Cells (%) [2]: 84.8% | Population Normal (%) [2]: 99.18% and 100% | Population Pyknosed Nuclei (%) [2]: 51.65% and 73.96% | Total Cell Count [2]: 244 and 169 | Population Apoptotic (%) [3]: 14.08% and 10% | Population Fragmented Nuclei (%) [3]: 1.7% and 6.43% | Population Healthy Nuclei (%) [3]: 74.19% and 29.24% | Population Hoechst High Intensity Objects (%) [3]: 0% | Population Membrane Permeable-Phenotype (%) [3]: 1.6% and 0% | Population Mitotic Cells (%) [3]: 85.92% and 90% | Population Normal (%) [3]: 100% | Population Pyknosed Nuclei (%) [3]: 24.11% and 64.33% | Population Tubulin-Different-Phenotype (%) [3]: 17.39% and 0% | Population Apoptotic (%) [4]: 17.76% and 15.52% | Population Fragmented Nuclei (%) [4]: 1.69% and 2.58% | Population Healthy Nuclei (%) [4]: 72.53% and 37.63% | Population Hoechst High Intensity Objects (%) [4]: 0% | Population Membrane Permeable-Phenotype (%) [4]: 0.33% and 1.37% | Population Mitochondria Different-Phenotype (%) [4]: 17.61% and 20.55% | Population Mitotic Cells (%) [4]: 82.24% and 84.48% | Population Normal (%) [4]: 100% | Population Pyknosed Nuclei (%) [4]: 25.78% and 59.79% | Population Tubulin-Different-Phenotype (%) [4]: 14.95% and 10.96% | Total Cell Count [4]: 415 and 194 | Population Apoptotic (%) [5]: 8.16% and 13.89% | Population Fragmented Nuclei (%) [5]: 2.91% and 1.03% | Population Healthy Nuclei (%) [5]: 86.66% and 62.05% | Population Hoechst High Intensity Objects (%) [5]: 0% and 1.52% | Population Membrane Permeable-Phenotype (%) [5]: 4.67% and 2.48% | Population Mitochondria Different-Phenotype (%) [5]: 12.37% and 24.79% | Population Mitotic Cells (%) [5]: 91.84% and 86.11% | Population Normal (%) [5]: 100% and 98.48% | Population Apoptotic (%) [6]: 9.24% and 23.08% | Population Fragmented Nuclei (%) [6]: 2.94% and 2.43% | Population Healthy Nuclei (%) [6]: 84.08% and 71.26% | Population Hoechst High Intensity Objects (%) [6]: 0% | Population Membrane Permeable-Phenotype (%) [6]: 4.15% and 3.98% | Population Mitochondria Different-Phenotype (%) [6]: 20.62% and 28.98% | Population Mitotic Cells (%) [6]: 90.76% and 76.92% | Population Normal (%) [6]: 100% | Population Pyknosed Nuclei (%) [6]: 12.98% and 26.32%
